From ChEMBL document CHEMBL1133463, “Novel mutual prodrug of retinoic and butyric acids with enhanced anticancer activity” (J Med Chem, 2000)
Several values for one entry are separate records, joined by “and”; a condition that tells them apart may be missing. Identical values can stand only once.

How the values were obtained:
HL-60 [1] = experiment: Differentiation activity was determined by evaluation of NBT reduction activity of HL-60 cells, % of NBT positive cells determined; format: functional, Homo sapiens
Outline: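 HL-60 grown 2 days with or without compound at 0.25 μM. Cultures then given 0.1% NBT, stimulated with 0.4 μM PMA and incubated 30 min at 37 °C. At least 200 cells scored microscopically. % NBT-positive cells taken as stained/total, minus the untreated-culture value. Three independent experiments.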

3LLD122 = experiment: Concentration required to inhibit the colony formation of lung carcinoma (3LLD122) cell lines by 50%; format: functional, cell-based; settings: Mus musculus
Outline: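 Murine 3LLD122 (highly metastatic 3LL subclone) grown in RPMI with 10% FCS and 2 mM glutamine at 37 °C, 5% CO2. Compounds added to the upper layer of a semisolid agar bilayer. Aggregates of >20 cells scored as colonies after 7 days by inverted microscope. Drugs in DMSO at 1:1000 dilution (final DMSO ≤0.1%).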

MIA PaCa-2 = experiment: Concentration required to inhibit the colony formation of pancreatic human (PACA) cell lines by 50%; format: functional, cell-based
Outline: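 PaCa2 single-cell suspensions plated at 400 cells per 60-mm dish. Drug exposure began 24 h after plating. Colonies formed over 7-12 days, then were MeOH-fixed, Giemsa-stained, counted and compared with untreated control. Triplicate assays. Drugs in DMSO, final ≤0.1%.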

HL-60 [2] = experiment: In vitro for the differentiation induction activity determined in the human myeloid leukemic cell line HL-60; format: functional; settings: read-out: ED50 (the source's name)
Outline: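 HL-60 treated 4 days. NBT reduction measured with 0.1% NBT plus 0.4 μM PMA for 30 min at 37 °C, scoring ≥200 cells, with the untreated background subtracted. ED50 is the concentration giving half-maximal NBT reduction, obtained by linear regression and averaged over three independent experiments.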

Compound | NBT positive cells (HL-60 [1]) | IC50 (3LLD122) | IC50 (MIA PaCa-2) | EC50 (HL-60 [2])
CC1=C(/C=C/C(C)=C/C=C/C(C)=C/C(=O)OCOC(=O)C(C)C)C(C)(C)CCC1 | 48% and 54% and 49% | – | – | –
CC1=C(/C=C/C(C)=C/C=C/C(C)=C/C(=O)OCOC(=O)C(C)(C)C)C(C)(C)CCC1 | 13% and 21% and 17% | – | – | –
CCC(=O)OCOC(=O)/C=C(C)/C=C/C=C(C)/C=C/C1=C(C)CCCC1(C)C | 60% and 56% and 57% | – | – | –
CCCC(=O)OCOC(=O)/C=C(C)/C=C/C=C(C)/C=C/C1=C(C)CCCC1(C)C | 72% and 74% and 78% | 4.5 µM | 4 µM | 0.031 µM
CCCC(=O)OCOC(=O)C(C)(C)C [AN-9] | – | 35 µM | 30 µM | –
CCCC(=O)O [BUTYRIC ACID] | – | > 1000 µM | 250 µM | 285 µM
CC1=C(/C=C/C(C)=C/C=C/C(C)=C/C(=O)O)C(C)(C)CCC1 [TRETINOIN] | 21% and 30% and 22% | 33 µM | 9.5 µM | 1.25 µM
